The list is not random: actives were taken first. Their share in the collection is about 10%.
PMI activator: phosphomannose isomerase (human) activation | purified human PMI, coupled resazurin fluorescence, 20 min; active compounds read high; 1 = vehicle control, 0 substrate-free wells | P34949 | 0.005% of 190,000 active | activation factor at 20 µM;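 active = activation factor of 2 or more at 20 µM, relative to plate controls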
Target sequence (P34949 whole entry, looked up): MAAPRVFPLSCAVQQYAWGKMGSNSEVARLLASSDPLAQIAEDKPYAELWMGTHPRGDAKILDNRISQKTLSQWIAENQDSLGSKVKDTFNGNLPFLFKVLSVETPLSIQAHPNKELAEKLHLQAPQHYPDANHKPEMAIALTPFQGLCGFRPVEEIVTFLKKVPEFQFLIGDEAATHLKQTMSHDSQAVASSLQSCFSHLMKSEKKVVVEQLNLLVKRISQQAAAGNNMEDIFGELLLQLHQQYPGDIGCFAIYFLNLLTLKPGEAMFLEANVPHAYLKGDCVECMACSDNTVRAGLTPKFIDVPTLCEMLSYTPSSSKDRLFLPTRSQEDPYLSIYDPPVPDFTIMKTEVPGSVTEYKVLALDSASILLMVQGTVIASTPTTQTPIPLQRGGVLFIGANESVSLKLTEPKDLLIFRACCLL
Lmaj promast: reduces viability of Leishmania major promastigotes | AID 1063 | 9% of 200,000 active | resazurin fluorescence viability | inhibition, % at 10 µM; in the data active = inhibition above about 50%;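 note: promastigotes grown with compound for 44 hours at 28 °C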
Diaphorase act: activates diaphorase or chemically reduces, flagging diaphorase assay artifacts; activation factor at 20 µM; AID 1229; 0.005% of 190,000 active; Diaphorase/resazurin coupled assay, resorufin fluorescence, 16 min; active compounds read high; 1 = vehicle wells, 0 = NADH-free wells;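 active = diaphorase activity raised at least twofold by the compound at 20 µM; inactive = activation factor below 2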
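System – purified diaphorase enzyme from Clostridium kluyveri · Input – enzyme 0.07 U/mL final · Also added – final NADH 0.114 mM, resazurin 0.1 mM · Measured by – fluorescence of resorufin, 544 nm excitation, 590 nm emission · Timing – 16 min enzyme reaction, ambient temperature · Measure – resorufin increase flagging diaphorase activators or reducers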
PMI act hi M6P: PMI (human) activation, high substrate. P34949. coupled PMI enzyme assay, resazurin fluorescence, 20 min; active compounds read high; 1 = untreated enzyme, 0 = substrate-free blank. activation factor at 20 µM. 0.34% of 190,000 active. AID 1216;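 active = activation factor of 2 or more at 20 µM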
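Test system: Human PMI in coupled enzyme assay | Input: 15 ng/mL PMI | Medium: HEPES-buffered pH 7.4 with magnesium and detergent | Compound: One concentration, 20 µM, in 1% DMSO | Incubation: Enzyme reaction with compound 20 min at room temperature | Detection: Diaphorase-driven resazurin-to-resorufin fluorescence, excitation 544, emission 590 nm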
WT yeast gro inh: growth inhibition of WT yeast, mitochondrial fusion screen; inhibition, % at 10 µM; 2.1% of 190,000 active; mitochondrial fusion phenotypic screen, WT strain; AID 1362; in the data active = inhibition above about 58%; tested in S. cerevisiae
* = called active by the depositor.

Results for CC(C)(C)OC(=O)N1CCC(c2cc(-c3cccs3)n[nH]2)CC1 ?
PMI activator: 0.9; Lmaj promast: 25; Diaphorase act: 0.8; PMI act hi M6P: 0.9; WT yeast gro inh: 41

Results for CCOC(=O)N1CCC(NC(=O)c2ccc3c(c2)sc2nc(-c4ccc(OC)cc4)cn23)CC1 ?
PMI activator: 0.9; Lmaj promast: 0; Diaphorase act: 0.9; PMI act hi M6P: 0.9; WT yeast gro inh: 8

Results for O=C(NNc1nc2cc3c(cc2s1)OCO3)c1ccc(F)cc1 ?
PMI activator: 1.3; Lmaj promast: 77*; Diaphorase act: 1.1; PMI act hi M6P: 1.3; WT yeast gro inh: -10

What do the screens show for `C=CCNC(=S)NCc1cccnc1`?
PMI activator: 1.1; Lmaj promast: 80*; Diaphorase act: 1.1; PMI act hi M6P: 1.1; WT yeast gro inh: -13

What do the screens show for `CCCCOc1ccc(C(=O)CCN2CCCCC2)cc1`?
PMI activator: 1; Lmaj promast: 92*; Diaphorase act: 0.9; PMI act hi M6P: 0.9; WT yeast gro inh: 7

Results for CSCCC(NC(=O)c1cccc(S(=O)(=O)N2CCOCC2)c1)C(=O)Nc1ccc(F)cc1 (stereo not drawn) ?
PMI activator: 0.8; Lmaj promast: 73*; Diaphorase act: 0.8; PMI act hi M6P: 0.9; WT yeast gro inh: -8

Results for CCOC(=O)C1(CCc2ccccc2)CCN(Cc2c(O)cccc2OC)CC1 ?
PMI activator: 1; Lmaj promast: 91*; Diaphorase act: 1; PMI act hi M6P: 1; WT yeast gro inh: 28

Results for C=CCSc1nc(N)c(C(=O)Nc2ccccc2C)cc1C(N)=O ?
PMI activator: 0.9; Lmaj promast: 3; Diaphorase act: 0.9; PMI act hi M6P: 0.9; WT yeast gro inh: 9

What do the screens show for `Cc1[nH]c(=O)c(C(=O)/C=C/c2ccccc2F)c2c1CCCC2`?
PMI activator: 0.8; Lmaj promast: 100*; Diaphorase act: 0.8; PMI act hi M6P: 0.7; WT yeast gro inh: -16

How did COc1cccc(-n2c(CN3CCN(c4ccc(C)cc4)C(C)C3)nc3ccc([N+](=O)[O-])cc3c2=O)c1 (stereo not drawn) do in these assays?
PMI activator: 0.8; Lmaj promast: 92*; Diaphorase act: 0.9; PMI act hi M6P: 0.9; WT yeast gro inh: 14

What do the screens show for `COc1ccc(C(=O)C[n+]2cc(-c3ccc(OC)cc3)n3c2CCCC3)cc1`?
PMI activator: 1.1; Lmaj promast: 99*; Diaphorase act: 1; PMI act hi M6P: 1; WT yeast gro inh: 11

How did O=S(=O)(N/N=C/c1ccc(F)cc1)c1ccccc1 do in these assays?
PMI activator: 0.9; Lmaj promast: -3; Diaphorase act: 0.9; PMI act hi M6P: 1; WT yeast gro inh: 8

How did Fc1ccc(NC(=S)NCCN2CCOCC2)cc1 do in these assays?
Lmaj promast: -2; WT yeast gro inh: -6

What do the screens show for `c1ccc2c(c1)oc1c(NCCN3CCOCC3)ncnc12`?
PMI activator: 1.1; Lmaj promast: 9; Diaphorase act: 1; PMI act hi M6P: 1.1; WT yeast gro inh: -31

What do the screens show for `COc1cccc(/C=N/NC(=O)c2cc(-c3cccn3C)n[nH]2)c1O`?
PMI activator: 0.9; Lmaj promast: 98*; Diaphorase act: 0.8; PMI act hi M6P: 1.2; WT yeast gro inh: 9

What do the screens show for `COc1ccc2[nH]c(=O)c(CNC3CCCCC3)cc2c1`?
PMI activator: 0.9; Lmaj promast: 19; Diaphorase act: 1; PMI act hi M6P: 1; WT yeast gro inh: 32

Results for c1ccc(CN2CCN(CCOCCOc3cccc4ccccc34)CC2)cc1 ?
PMI activator: 0.9; Lmaj promast: 14; Diaphorase act: 0.9; PMI act hi M6P: 1; WT yeast gro inh: 33

Results for CCOc1ccc(NC(=S)N2CCN(C/C=C/c3ccccc3)CC2)cc1 ?
PMI activator: 0.9; Lmaj promast: 90*; Diaphorase act: 0.8; PMI act hi M6P: 0.9; WT yeast gro inh: 20

How did CCn1cc(C(=O)O)c(=O)c2cc(F)c(N/N=C/c3ccccc3[N+](=O)[O-])cc21 do in these assays?
PMI activator: 0.9; Lmaj promast: 78*; Diaphorase act: 1.1; PMI act hi M6P: 1.1; WT yeast gro inh: 9

How did O=C(c1ccco1)N1CCN(c2ccc([N+](=O)[O-])c(N3CCOCC3)c2)CC1 do in these assays?
PMI activator: 1; Lmaj promast: 6; Diaphorase act: 0.9; PMI act hi M6P: 0.8; WT yeast gro inh: -13

How did CCCC/C(=N\NC(=O)c1ccc(Br)o1)c1ccccc1 do in these assays?
PMI activator: 1; Lmaj promast: 89*; Diaphorase act: 1; PMI act hi M6P: 1; WT yeast gro inh: 0

How did CCO[C@H]1OC(C(=O)O)=C[C@@H](c2ccc3c(c2)OCO3)[C@@H]1CCCO do in these assays?
PMI activator: 0.9; Lmaj promast: -3; Diaphorase act: 0.8; PMI act hi M6P: 0.9; WT yeast gro inh: 5

What do the screens show for `Cc1c(CNC(=O)C2CC2)c(-n2cccc2)n(Cc2ccccc2)c1C`?
PMI activator: 1.2; Lmaj promast: 3; Diaphorase act: 1.2; PMI act hi M6P: 1.1; WT yeast gro inh: -15

What do the screens show for `C=CCn1c(SCc2cc(C(C)=O)ccc2OCC)nc2ccccc2c1=O`?
PMI activator: 1; Lmaj promast: 97*; Diaphorase act: 0.8; PMI act hi M6P: 1; WT yeast gro inh: -14

How did CCOC(=O)C1=C(NC(=S)NC(=O)c2ccccc2)c2ccccc2CC1C(C)C (stereo not drawn) do in these assays?
PMI activator: 0.8; Lmaj promast: 20; Diaphorase act: 0.8; PMI act hi M6P: 0.9; WT yeast gro inh: 78*

How did Cc1cc(C)nc(NC(=O)c2ccc(COc3ccccc3Cl)cc2)c1 do in these assays?
PMI activator: 0.9; Lmaj promast: 6; Diaphorase act: 0.8; PMI act hi M6P: 0.9; WT yeast gro inh: 65*

Results for CCN1/C(=C/c2cc[n+](CCCS(=O)(=O)[O-])c3ccccc23)Sc2ccccc21 ?
PMI activator: 0.8; Lmaj promast: 100*; Diaphorase act: 0.7; PMI act hi M6P: 0.9; WT yeast gro inh: 17

What do the screens show for `CCOC(=O)N1CCC(N2C(=O)c3ccccc3C2Nc2c(C)cccc2C)CC1` (stereo not drawn)?
PMI activator: 0.9; Lmaj promast: 26; Diaphorase act: 0.8; PMI act hi M6P: 0.9; WT yeast gro inh: 14

What do the screens show for `CCCC1(C(=O)OCC)NC(c2ccco2)C2C(=O)N(C)C(=O)C21` (stereo not drawn)?
PMI activator: 1; Lmaj promast: -4; Diaphorase act: 0.8; PMI act hi M6P: 0.9; WT yeast gro inh: -6

How did CCN(CC)CCNCc1ccc(-c2ccc(Cl)cc2)o1 do in these assays?
PMI activator: 1.1; Lmaj promast: 91*; Diaphorase act: 1; PMI act hi M6P: 1.1; WT yeast gro inh: 18
